Reference: the array DNA melting data of Ke et al. (doi:10.1101/2024.01.08.574731)

Experiments:
[1] = folding enthalpy; higher = less favourable; fluorescence melt of hairpins on a sequencing array, two-state fit; conditions: sodium 0.088 M
Procedure, shortened: (§1)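 Cy3 signals were normalised both to pre-quench Cy3 and to control constructs. They came from library hairpins carrying annealed Cy3 and quencher oligos on a sequenced MiSeq flow cell, imaged in 50 mM Na-HEPES pH 8.0, 25 mM NaCl, in 2.5 °C steps up to 60 °C. Bootstrapped two-state fits gave melting temperature and folding enthalpy, and four replicates were combined by inverse variance. Fitted temperatures were then raised by 9.35 °C to match UV melts.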

[2] = melting temperature; fluorescence melt of hairpins on a sequencing array, two-state fit, raised by 9.35 °C to match UV melts; conditions: sodium 0.088 M
Procedure, shortened: as §1

**Q.** Which folding enthalpy [1] does the source give for GACCGCGAAAGCGGTGTC ((((((....)))..))) here?
**A.** -8.7 kcal/mol

**Q.** What about the Tm [2] of the same sequence?
**A.** 63.8 °C

**Q.** With GCGATTCTTCGC ((((....)))) as the sequence, how does the folding enthalpy [1] read?
**A.** -26.1 kcal/mol

**Q.** What about the Tm [2] of the same sequence?
**A.** 53.5 °C

**Q.** What does the source list for GATGGCGAAAGCCCCATC ((((((....)))..)))?
**A.** folding enthalpy [1]: -7.84 kcal/mol; Tm [2]: 25.5 °C

**Q.** For GGGTATGAAAATACCC ((((((....)))))), which folding enthalpy [1] is on record?
**A.** -35.4 kcal/mol

**Q.** And the Tm [2]?
**A.** 57.6 °C

**Q.** For GATCGCAGCGGCGATC ((((((....)))))), which folding enthalpy [1] is on record?
**A.** -28.8 kcal/mol

**Q.** And the Tm [2]?
**A.** 68.4 °C

**Q.** With GGCTAGACGAAAGTCGCC (((..(((....)))))) as the sequence, how does the folding enthalpy [1] read?
**A.** -25.2 kcal/mol

**Q.** And the Tm [2]?
**A.** 53.4 °C

**Q.** With GCAACACCGAAAGGTTGC (((..(((....)))))) as the sequence, how does the folding enthalpy [1] read?
**A.** -22.6 kcal/mol

**Q.** What about the Tm [2] of the same sequence?
**A.** 49.8 °C

**Q.** Which results are given for GTCAGCCGAAAGGCCGAC (((.(((....))).)))?
**A.** folding enthalpy [1]: -21.4 kcal/mol; Tm [2]: 55.8 °C

**Q.** For GCTGAGGGAAACCTTGGC ((..(((....)))..)), which folding enthalpy [1] is on record?
**A.** -26.6 kcal/mol

**Q.** What about the Tm [2] of the same sequence?
**A.** 38.1 °C

**Q.** Which results are given for GGGTCGGGAAACCGATCC ((.((((....)))).))?
**A.** folding enthalpy [1]: -47.4 kcal/mol; Tm [2]: 57.4 °C

**Q.** Which results are given for GAGACCGGAAACGGTTTC ((.((((....)))).))?
**A.** folding enthalpy [1]: -22.5 kcal/mol; Tm [2]: 49.5 °C

**Q.** Which results are given for GGGTGTGAAAACACCC ((((((....))))))?
**A.** folding enthalpy [1]: -34.4 kcal/mol; Tm [2]: 69 °C

**Q.** With GCGCTCGAAAGAGATCGC ((((((....)))..))) as the sequence, how does the folding enthalpy [1] read?
**A.** -24.7 kcal/mol

**Q.** And the Tm [2]?
**A.** 45.8 °C

**Q.** Which folding enthalpy [1] does the source give for GAGGAAGGAAACTCCCTC ((((.((....)).)))) here?
**A.** -25 kcal/mol

**Q.** And the Tm [2]?
**A.** 32.1 °C

**Q.** For GCGTTCGAAAGAATCGC ((((((....))).))), which folding enthalpy [1] is on record?
**A.** -33.5 kcal/mol

**Q.** And the Tm [2]?
**A.** 50.2 °C

**Q.** Which folding enthalpy [1] does the source give for GTTTCTCGAAAGAGTAAC (((.(((....))).))) here?
**A.** -26.7 kcal/mol

**Q.** What about the Tm [2] of the same sequence?
**A.** 38 °C

**Q.** Which results are given for CGGCCCGGAAACGGCCCG (((.(((....))).)))?
**A.** folding enthalpy [1]: -17.9 kcal/mol; Tm [2]: 51.8 °C

**Q.** For GATCAGGGAAACCCGATC ((((.((....)).)))), which folding enthalpy [1] is on record?
**A.** -26.1 kcal/mol

**Q.** And the Tm [2]?
**A.** 43 °C

**Q.** Which results are given for GCATAGGGAAACTTGTGC (((.(.(....).).)))?
**A.** folding enthalpy [1]: -13 kcal/mol; Tm [2]: 29.9 °C

**Q.** For GATCTGTATCAGATC ((((((...)))))), which folding enthalpy [1] is on record?
**A.** -34.4 kcal/mol

**Q.** And the Tm [2]?
**A.** 48.2 °C

**Q.** With GCGATTTCTCGC ((((....)))) as the sequence, how does the folding enthalpy [1] read?
**A.** -24.4 kcal/mol

**Q.** And the Tm [2]?
**A.** 49.5 °C

**Q.** Which results are given for GCGACGCGAAAGCCCCGC (((..((....))..)))?
**A.** folding enthalpy [1]: -15.2 kcal/mol; Tm [2]: 44.4 °C

**Q.** Which results are given for GATCTCCAGTGAGATC ((((((....))))))?
**A.** folding enthalpy [1]: -32 kcal/mol; Tm [2]: 50.7 °C

**Q.** What does the source list for GTCCTTGAAAAAGGAC ((((((....))))))?
**A.** folding enthalpy [1]: -33.2 kcal/mol; Tm [2]: 56 °C

**Q.** Which folding enthalpy [1] does the source give for GAGCGGGGAAACTCGCTC (((((.(....).))))) here?
**A.** -38.3 kcal/mol

**Q.** What about the Tm [2] of the same sequence?
**A.** 60.4 °C

**Q.** Which folding enthalpy [1] does the source give for GTGCTGGAAACAGCAC ((((((....)))))) here?
**A.** -33.2 kcal/mol

**Q.** What about the Tm [2] of the same sequence?
**A.** 67.6 °C

**Q.** Which folding enthalpy [1] does the source give for GTTTGGGGAAACTCAGAC ((.((.(....).)).)) here?
**A.** -9.8 kcal/mol

**Q.** What about the Tm [2] of the same sequence?
**A.** 27 °C

**Q.** Which folding enthalpy [1] does the source give for GCTCTGCGAAAGCGGTGC ((.(.((....)).).)) here?
**A.** -19 kcal/mol

**Q.** What about the Tm [2] of the same sequence?
**A.** 54.4 °C

**Q.** Which folding enthalpy [1] does the source give for GATCCGATTCCGGATC ((((((....)))))) here?
**A.** -43.5 kcal/mol

**Q.** What about the Tm [2] of the same sequence?
**A.** 57.1 °C

**Q.** Which folding enthalpy [1] does the source give for GCTCTTCGAAAGAACAGC (((.(((....))).))) here?
**A.** -22.2 kcal/mol

**Q.** And the Tm [2]?
**A.** 34.7 °C

**Q.** Which folding enthalpy [1] does the source give for GATCGTCAAAACGATC ((((((....)))))) here?
**A.** -40 kcal/mol

**Q.** What about the Tm [2] of the same sequence?
**A.** 55.1 °C

**Q.** For GATCTACCCATAGATC ((((((....)))))), which folding enthalpy [1] is on record?
**A.** -35.8 kcal/mol

**Q.** And the Tm [2]?
**A.** 41.4 °C

**Q.** Which results are given for GCCTGGCGAAAGCAACGC ((.(.((....)).).))?
**A.** folding enthalpy [1]: -4.54 kcal/mol; Tm [2]: 23.9 °C

**Q.** Which results are given for GATCCAACGTTGGATC ((((((....))))))?
**A.** folding enthalpy [1]: -58.1 kcal/mol; Tm [2]: 55.6 °C

**Q.** Which folding enthalpy [1] does the source give for GCGTTCGAAAGAAACGC ((((((....))).))) here?
**A.** -35.3 kcal/mol

**Q.** And the Tm [2]?
**A.** 56.1 °C

**Q.** For GATCAATTCCTTGATC ((((((....)))))), which folding enthalpy [1] is on record?
**A.** -35.3 kcal/mol

**Q.** What about the Tm [2] of the same sequence?
**A.** 45.4 °C

**Q.** With GATCTTTAGCAAGATC ((((((....)))))) as the sequence, how does the folding enthalpy [1] read?
**A.** -28.2 kcal/mol

**Q.** And the Tm [2]?
**A.** 37.1 °C

**Q.** For GATGGCGAAAGCCATATC ((((((....)))..))), which folding enthalpy [1] is on record?
**A.** -10.6 kcal/mol

**Q.** And the Tm [2]?
**A.** 52.5 °C

**Q.** Which results are given for GCATGGCGAAAGCGATGC ((((.((....)).))))?
**A.** folding enthalpy [1]: -22 kcal/mol; Tm [2]: 64.2 °C

**Q.** Which results are given for GAGAGCGAAAGCTGCCTC ((((((....)))..)))?
**A.** folding enthalpy [1]: -11.1 kcal/mol; Tm [2]: 27.4 °C

**Q.** With GAGGTGGGAAACCGTCTC (((..((....))..))) as the sequence, how does the folding enthalpy [1] read?
**A.** -8.21 kcal/mol

**Q.** And the Tm [2]?
**A.** 31.1 °C

**Q.** For GGTAACGAAAGTTACACC ((((((....)))..))), which folding enthalpy [1] is on record?
**A.** -13.9 kcal/mol

**Q.** And the Tm [2]?
**A.** 43.5 °C

**Q.** With CGGACGGAAACGTTCCCG ((((((....)))..))) as the sequence, how does the folding enthalpy [1] read?
**A.** -15.8 kcal/mol

**Q.** What about the Tm [2] of the same sequence?
**A.** 37.2 °C

**Q.** Which folding enthalpy [1] does the source give for GTGAGCGAAAGCTACAC ((((((....))).))) here?
**A.** -16.1 kcal/mol

**Q.** And the Tm [2]?
**A.** 49.1 °C

**Q.** With GAGTTGGGAAACCAACTC (((((((....))))))) as the sequence, how does the folding enthalpy [1] read?
**A.** -39.4 kcal/mol

**Q.** And the Tm [2]?
**A.** 62 °C

**Q.** With GTGACCGAAAGGTGTCAC ((((((....)))..))) as the sequence, how does the folding enthalpy [1] read?
**A.** -25.4 kcal/mol

**Q.** What about the Tm [2] of the same sequence?
**A.** 45.8 °C

**Q.** With GGATACCGAAAGGTGTCC (((.(((....))).))) as the sequence, how does the folding enthalpy [1] read?
**A.** -44 kcal/mol

**Q.** And the Tm [2]?
**A.** 58.8 °C
